XBP1 UPR activ: activators of adaptive XBP1 UPR arm, primary screen, cell-based, CHO-XBP1 luciferase reporter, luminescence, uHTS. IRE1-XBP1 UPR activation; percent of tunicamycin response, DMSO as zero. AID 463104, 2010. activation, % at 20 µM. hit rate 0.33% among 330,000;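 active means versus positive control, 20 µM dose yields 30% or more activation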;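 further: 100% = tunicamycin at 10 µg/mL and 0% = DMSO only wells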
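Assay system: IRE1-XBP1 luciferase reporter CHO line. Input: 1000 cells/well. Buffer or medium: F12 with 10% serum. Doses: 20 µM, 1% DMSO. Times: overnight seeding at 37 °C, 6 h compound treatment at 37 °C. Technique: Steady-Glo luciferase glow luminescence, 10 min after reagent addition.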
Beta2AR agonist: beta2AR agonists driving receptor internalization, primary screen, cell-based, FAP fluorogen, flow cytometry | Beta-2 adrenergic receptor (Homo sapiens), P07550 | Am2.2-beta2AR cells | response, % (no concentration beside the values) | hit rate 0.43% among 340,000;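 active means response above a set limit, near 3 SD of response in nonfluorescent compounds, cut at about 42% in these data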
Target sequence (P07550 whole entry, looked up): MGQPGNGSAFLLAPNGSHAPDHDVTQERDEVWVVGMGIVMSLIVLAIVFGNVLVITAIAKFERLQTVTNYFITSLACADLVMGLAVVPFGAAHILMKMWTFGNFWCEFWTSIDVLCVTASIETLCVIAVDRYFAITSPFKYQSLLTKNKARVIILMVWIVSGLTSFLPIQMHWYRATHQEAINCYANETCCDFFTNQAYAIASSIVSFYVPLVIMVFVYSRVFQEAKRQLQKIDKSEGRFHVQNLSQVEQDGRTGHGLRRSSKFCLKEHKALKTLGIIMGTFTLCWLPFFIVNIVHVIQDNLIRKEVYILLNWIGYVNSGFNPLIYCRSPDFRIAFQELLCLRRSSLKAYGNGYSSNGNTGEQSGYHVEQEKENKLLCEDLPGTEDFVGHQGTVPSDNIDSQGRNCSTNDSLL
T cell HTS: modulators of CD8 T cell-vesicle binding, primary screen, mouse 2C CD8+ T cells, flow cytometry. hit rate 0.068% among 330,000. 2C CD8+ T cell-vesicle binding; stronger effect = lower value. AID 2052, 2009. response (vesicle binding), % at 7 µM;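 active means response, share of CD8 T cells binding vesicles, and their 90th percentile fluorescence all below set limits, cut at about 80% in these data, passing the limit was not always enough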;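 further: values below 100% mean blocked vesicle binding to the CD8+ T cells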
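Benchmarks: naked versus QL9-loaded vesicles / Assay system: purified 2C TCR transgenic mouse naive CD8+ T cells / Technique: high-throughput flow cytometry with anti-B7-1 and anti-CD8 staining / Timing: Cell–vesicle co-incubation 1.5 h at 37 °C, staining 20 min on ice / Read-out: percent CD8+ FL2 mean versus row control / Probe or stimulus: QL9-loaded Drosophila micro-vesicles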
CHOP UPR activ: activators of apoptotic CHOP UPR arm, primary screen, cell-based, CHO-CHOP luciferase reporter, luminescence, uHTS; UPR activation; percent of tunicamycin response over DMSO baseline; activation, % at 10 µM; hit rate 0.34% among 330,000;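 active means at 10 µM dose, activation of 40% or more, normalized to positive control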;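 further: 100% = tunicamycin at 10 µg/mL and 0% = DMSO alone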
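assay system = CHO CHOP reporter cells | amount = 500 CHO-CHOP cells per well | buffer or medium = F12 with 10% FBS | incubation = 16-18 h cell attachment, then 6 h compound exposure, 37 °C | detection = luminescence read with Steady-Glo | read-out = percent activation relative to tunicamycin control | controls = tunicamycin high control, DMSO low control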
Active calls of the source: *; i = inactive; x = not tested or not shown. The list is not random: actives were taken first. Their share in the collection is about 1%.

SMILES	XBP1 UPR activ	Beta2AR agonist	T cell HTS	CHOP UPR activ
CC(C)c1ccc(NC(=O)NCc2ccc3c(c2)OCO3)cc1	-1	-6	182	0
O=c1cc(N2CCCCC2)c(-c2ccccc2)n[nH]1	-1	-3	132	-2
C#CCOCCOCCOCCNc1nc(N2CCN(C(=O)CCCCCCCCCCNC(=O)[C@H](CCCCN)n3cc(C[C@@H](C)CC)nn3)CC2)nc(N2CCN(C(=O)CCCCCCCCCCNC(=O)[C@H](CCCCN)n3cc(C[C@@H](C)CC)nn3)CC2)n1	x	42*	476	x
COc1cc(CNn2c(C)n[nH]c2=S)cc(Br)c1OCC(=O)NC(C)(C)C	0	11	467	1
CC(=O)n1cc(N(C(=O)CCl)c2ccc([N+](=O)[O-])cc2)c2ccccc21	-9	61*	414	-8
CN(C(=O)COC(=O)CN1C(=O)c2ccccc2C1=O)c1c(N)n(Cc2ccccc2)c(=O)[nH]c1=O	3	2	291	0
CNCCCC1c2ccccc2C=Cc2ccccc21	-10	17	496	1
CCN1CCN(c2nc(-c3ccccn3)nc3ccccc23)CC1	-2	-7	535	-1
COc1ccc(C=C2C=C(C(C)(C)C)C(=O)C(C(C)(C)C)=C2)cc1OC	-14	76*	56	-12
CCCCC(=O)Nc1ccc(N2CCN(C(=O)c3ccco3)CC2)cc1	-6	1	271	2
COc1ccc(S(=O)(=O)N(CC(=O)N2CCN(c3ccccc3OC)CC2)c2ccccc2)cc1	-4	-4	282	0
CC1(C)O[C@@H]2[C@H](O1)[C@@H](CO)O[C@H]2n1cc(Br)c(=O)[nH]c1=O	0	3	359	-2
O=c1c(-c2ccccc2)c1-c1ccccc1	-5	x	x	58*
N#Cc1cccc(C(=O)Nc2ccc(S(=O)(=O)Nc3nccs3)cc2)c1	3	-3	613	-2
Cc1sc2ncnc(Sc3nnnn3-c3ccccc3)c2c1C	-6	1	416	7
C/C(=N\NC(=O)c1ccccc1Cl)c1ccccn1	7	6	188	21
CN1CCN(CCCNC(=O)c2ccc(/C=C3\Sc4ccccc4N(Cc4ccccc4F)C3=O)cc2)CC1	x	88*	x	x
COCCN(CC(=O)NC1CCCCC1)C(=O)/C=C/C(=O)c1ccc(OC)cc1O	x	91*	x	x
COC(=O)C1=C(O)/C(=C\c2ccc(CNC(=O)C(=O)Nc3ccc(C)cc3)o2)N=C1C	-4	56*	219	3
CCOC(=O)C1CCN(S(=O)(=O)c2ccc3c(c2)NC(=O)C(C)S3)CC1 (stereo unspecified)	-7	14	284	1
CCN(CC)CCOc1ccc(/C(=C(\Cl)c2ccccc2)c2ccccc2)cc1	2	60*	247	4
Cn1c(=O)c([N+](=O)[O-])c(Cl)c2ccccc21	x	89*	x	x
O=c1oc2ccccc2c2nccnc12	-2	8	266	8
COc1cc(/C=N/N=C(N)N)ccc1OCc1ccccc1Cl	14	54*	245	4
O=c1oc2ccccc2c(O)c1/C=C1\C=Nc2ccccc21	-3	48*	278	1
SMILES	XBP1 UPR activ	Beta2AR agonist	T cell HTS	CHOP UPR activ
Cc1ccc(S(=O)(=O)N2CCCC2C(=O)NCCc2ccccc2)cc1 (stereo unspecified)	-3	-3	354	-1
CCOCCCNC(=O)c1ccc(Cn2c(=S)[nH]c3c([nH]c4ccc(OC)cc43)c2=O)cc1	3	6	92	-2
CCCCC1C(=O)N(c2ccccc2)N(c2ccc(O)cc2)C1=O (stereo unspecified)	-12	61*	205	-9
CS(=O)(=O)c1ccc(-n2nnc3ccccc32)c([N+](=O)[O-])c1	0	-3	202	2
O=C(/C=C/c1cc(Br)ccc1O)c1ccco1	2	86*	121	4
O=S(=O)(/C=C/c1ccccc1)NCc1ccccc1Cl	3	67*	161	6
CCSc1nc2ccccc2n1C(=O)/C=C\c1ccc(OC)c(OC)c1	-2	51*	394	2
Oc1cccc(/C=N/Nc2ncnc3c2ncn3Cc2ccccc2)c1	3	0	333	2
Cc1cc(-c2nc3ncccc3o2)ccc1NC(=S)NC(=O)C(C)C	-1	62*	407	-1
Nn1c(SCc2cn3cc(Cl)ccc3n2)nnc1-c1ccncc1	5	-10	180	-2
C#CCOCCOCCOCCNc1nc(N2CCN(C(=O)CCCCCCCCCCNC(=O)[C@H]([C@@H](C)CC)n3cc(CCCCN=C(N)N)nn3)CC2)nc(N2CCN(C(=O)CCCCCCCCCCNC(=O)[C@H](CCCCN)n3cc(C[C@@H](C)CC)nn3)CC2)n1	39*	x	697	17
COc1ccc(-n2nc3c(N4CCC(C(=O)NCc5ccccc5C)CC4)nnc(C)c3c2C)cc1	-2	82*	636	5
Cc1noc(C)c1S(=O)(=O)Nc1cccc(CO)c1	-2	-4	202	2
COc1cc(/C=N/NC(=O)c2ccc(NS(=O)(=O)c3cccs3)cc2)cc(OC)c1O	-1	-2	80*	-2
COc1ccc(/C=N/NC(N)=S)cc1	-2	2	351	1
Nc1cccc2c1C(=O)N(C(=O)/C=C/c1ccc(F)cc1)C2=O	1	87*	0	5
COC(=O)c1ccccc1CC1SC(N)=NC1=O (stereo unspecified)	2	10	169	2
CSc1nnc(-c2ccc(NC(N)=S)cc2)o1	-3	2	313	1
C=CCn1c(SCC(=O)N2CCN(c3ccccc3)CC2)nc2c([nH]c3ccccc32)c1=O	73*	5	272	21
CCCCNC(=O)c1cc2c(=O)n3cccc(C)c3nc2n(Cc2ccccc2)c1=N	-1	87*	165	-2
O=C(Nc1ccc(N2CCCC2)c(Cl)c1)c1cccc(-c2cc3ccccc3oc2=O)c1	0	61*	188	-1
COc1ccc(C(=O)NNC(=O)CSc2nnnn2C)cc1	0	9	62*	5
O=C1C(F)=CC(COC(c2ccccc2)(c2ccccc2)c2ccccc2)OC1n1cc(F)c(=O)[nH]c1=O (stereo unspecified)	x	87*	x	x
CCc1cc(SC#N)cc(C)c1NC(=O)CCl	11	47*	261	5
CC1CCCN(CCCNC(=O)c2nn(C)c3c2CSc2ccccc2-3)C1 (stereo unspecified)	0	-6	i	1
CCOC(=O)/C=c1/s/c(=C/c2ccc3cc(OC)ccc3c2)c(=O)n1CC(=O)NCc1ccc2c(c1)OCO2	x	4	x	x
C=CCOc1cccc(C(=O)/C=C2/C(=O)Nc3ccccc32)c1	0	78*	282	86*
CCOC(=O)c1c(-c2ccc(C)o2)csc1NC(=O)CSc1nnc(C)s1	2	13	363	0
CN(C)S(=O)(=O)c1ccc(-c2csc(N/N=C/c3ccc(O)cc3)n2)cc1	-6	47*	427	18
Cc1cccc(NC(=O)COc2cccc3c2CCN(Cc2ccccc2)C3=O)c1C	0	-71	181	-1

Screening data as filed in PubChem.
